MEX-5 binding – MEX-5 zinc finger RNA-binding disruptors – biochemical, C. elegans, fluorescence polarization, MLPCN library, primary screen; MEX-5/FITC-TCR2 RNA binding; stronger effect = lower value; activity score (negative = inhibition of binding), % at 10 µM; 300,000 tested, 0.38% active; AID 1832, 2009;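 active = inhibition past about -25% in most replicates, and total fluorescence under double the plate's negative control median, limit read from the data; inconclusive = replicates evenly split on the limit, or fluorescence at least double controls; inactive = too little inhibition in most replicates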;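 also: 0% = DMSO and -100% = 5 µM competing unlabeled TCR2 RNA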
Runt-SMMHC FRET – inhibitors of RUNX1 Runt–CBFb-SMMHC binding, primary screen, biochemical, FRET, Cerulean-Runt, Venus-CBFb-SMMHC, uHTS. Runt-related transcription factor 1 (Homo sapiens) + Core-binding factor subunit beta …. Cerulean-Runt/Venus-CBFb-SMMHC FRET ratio 530/480, 1 h. inhibition, % at 20 µM. 220,000 tested, 0.74% active. AID 1434, 2008;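 active = mean inhibition across duplicate retests at 20 µM reaching about 50%, limit read from the data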;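 also: 0% = DMSO wells and 100% = wells with excess untagged CBFb-SMMHC; inhibitors lower the FRET ratio by blocking Runt binding to CBFb-SMMHC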
EBV gp42 inh – Epstein-Barr virus gp42 inhibitors, primary screen, biochemical, uHTS, fluorescence polarization | Fluorescence polarization binding assay, mP read-out | inhibition, % (tested at 21.74 µM) | 220,000 tested, 0.42% active | AID 1085, 2008; in the data active = inhibition above about 50%
Target sequence (Q1HVG2 whole entry, looked up): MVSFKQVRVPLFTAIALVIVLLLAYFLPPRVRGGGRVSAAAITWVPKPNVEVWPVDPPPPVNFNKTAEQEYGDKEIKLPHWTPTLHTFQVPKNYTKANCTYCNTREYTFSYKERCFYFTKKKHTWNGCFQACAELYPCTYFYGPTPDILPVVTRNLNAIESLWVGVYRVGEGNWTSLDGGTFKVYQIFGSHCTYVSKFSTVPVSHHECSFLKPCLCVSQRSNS
RanGTP-Imp inh – inhibitors of RanGTP-importin-beta interaction, primary screen, biochemical, FRET, CFP-Ran, YFP-importin-beta, homogeneous. 300,000 tested, 1.1% active. cell-free CFP-Ran/YFP-importin-beta FRET ratio. inhibition, % (no concentration beside the values). Ran GTPase (GTP-bound) - importin-beta complex;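 active = more than half of the replicate wells show a fall in the fluorescence ratio signal beyond about 16%, limit read from the data, passing the limit was not always enough; inconclusive = exactly half of the replicate wells pass the set limit; inactive = fewer than half of replicates pass the limit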;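 also: 0% = DMSO wells and 100% = Ran loaded with GDP instead of GTP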
Runt-CBFb FRET – inhibitors of RUNX1 Runt–CBFb binding, primary screen, biochemical, FRET, Cerulean-Runt, Venus-CBFb, uHTS. Cerulean-Runt/Venus-CBFb FRET ratio 530/480, 1 h. 220,000 tested, 0.46% active. Runt-related transcription factor 1 (Homo sapiens) + Core-binding factor subunit beta …. inhibition, % at 20 µM;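 active = inhibition over about 50% at 20 µM in the single-dose screen, limit read from the data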;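 also: 0% = DMSO wells and 100% = excess unlabeled CBFb competitor control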
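test system = Cerulean-tagged RUNX1 Runt domain (FRET donor) fusion protein | reagent = Venus-CBFb binding partner, 100 nM | incubation = protein complex preformed 1 h, compound exposure 1 h, room temperature, dark | detection = FRET fluorescence | read-out basis = loss of energy transfer signal | controls = 5 µM unlabeled CBFb as full-inhibition high control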
LANA-H2A inh – blockers of LANA interaction with H2A/H2B – biochemical, FP readout, HTS, primary screen | Protein LANA1 (Human herpesvirus 8 type P (isolate GK18)), Q9QR71 | cell-free LANA-H2A/H2B peptide, fluorescence polarization | inhibition, % (test concentration not listed) | 320,000 tested, 0.6% active | AID 2629, 2010; in the data active = inhibition mostly above about 10%, no sharp cut-off; inactive = mostly below about 6.7%
Active calls of the source: *; ? = inconclusive; / = no result shown; + = active, no number; ! = repeats disagree. Most compounds without a hit are left out; they make up all but 2.4% or so of the library.

SMILES	MEX-5 binding	Runt-SMMHC FRET	EBV gp42 inh	RanGTP-Imp inh	Runt-CBFb FRET	LANA-H2A inh
CC(=O)Oc1c(-c2ccco2)oc2ccccc2c1=O	-1	92*	9	13	20	-4
CO[C@H]1C=CO[C@@]2(C)Oc3c(C)c(O)c4c(O)c(c(C=NN5CCN(C)CC5)c(O)c4c3C2=O)NC(=O)C(C)=CC=C[C@H](C)[C@H](O)[C@@H](C)[C@@H](O)[C@@H](C)[C@H](OC(C)=O)[C@@H]1C	12	-86	-10	-23	-24	49*!
Cc1c(N=Cc2ccc(Cl)o2)c(=O)n(-c2ccccc2)n1C	0	-5	9	-1	-3	23*
CCOC(=O)C1CCCN(C(=S)Nc2cccc(Cl)c2)C1 (stereo not drawn)	0	3	-9	-5	2	-2
CC1=[N+](CC(=O)c2ccccc2)CCn2cccc21	-2	-39	-11	20*	-16	-1
CCc1cccc(C)c1NC(=O)COC(=O)c1c2c(nc3ccccc13)/C(=C\c1cccs1)CCC2	-1	-24	-26	4	-11	-1
N#CCNc1ccc([N+](=O)[O-])cc1C#N	1	-10	-21	0	1	0
NC(=O)C12CCCC(Br)(CCC1)C2	2	-2	1	4	1	0
Cc1cccn2c(CN(C)C3CCOC3)c(C(=O)N3CCCCC3)nc12 (stereo not drawn)	2	-2	-13	2	0	-3
COc1ccc(-c2nn(-c3ccccc3)cc2/C=N/Nc2ccc(Cl)c(C(=O)O)c2)cc1OC	-4	-3	19	-3	-1	1
O=C(CNS(=O)(=O)c1ccc([N+](=O)[O-])cc1)N/N=C/c1ccc(O)cc1O	-57*	/	/	3	/	-2
COc1ccc(OCc2nnc(SCC(=O)Nc3nnc(C4CC4)s3)n2C)cc1	-2	/	/	0	/	2
Nc1ccc(S(=O)(=O)Nc2nc3ccccc3o2)cc1	-3	/	/	3	/	2
c1ccc(-c2nnc(SCC3CCCO3)nc2-c2ccccc2)cc1 (stereo not drawn)	/	-4	-11	26*	-2	-5
CC(=O)OCCn1c(C)[n+](CCOC(C)=O)c2cc(Cl)c(Cl)cc21	2	7	-37	-3	2	0
CCC(C)NCCOCCOc1ccc(Cl)c2ccccc12 (stereo not drawn)	1	1	3	4	-3	12*
CN(Cc1ccccc1)S(=O)(=O)c1ccc2c(c1)CCC(=O)N2	1	/	/	-3	/	7
CC(C)(C)Nc1ncnc2c1cnn2-c1ccccc1	2	0	/	?	2	-5
CN(CC(=O)Nc1cccc2c1CCCC2)S(=O)(=O)c1ccccc1	1	0	-10	1	0	10
CCCCn1c(N)c(N(CCOC)C(=O)COC(=O)c2cc(CCC)c(C)s2)c(=O)[nH]c1=O	1	/	/	3	/	0
O=C1NN(c2ccccc2)C(=O)/C1=C\c1ccc2c(c1)OCO2	-2	/	/	-1	/	3
CC(C)(O)C#Cc1ccc(CN2CCCC(CO)(Cc3cccc(Cl)c3)C2)cc1 (stereo not drawn)	-12	/	-27	1	/	-1
O=C1CCC([N+](=O)[O-])C(c2cccc3ccccc23)N1 (stereo not drawn)	0	-5	-17	0	0	2
O=C(O)CCC(=O)c1ccc2ccc3cccc4ccc1c2c34	-3	69*	-4	5	28	5
CC(C)c1ccc(OCc2ccc(C(=O)NN3CCN(C)CC3)o2)cc1	0	-2	-2	-3	3	2
SMILES	MEX-5 binding	Runt-SMMHC FRET	EBV gp42 inh	RanGTP-Imp inh	Runt-CBFb FRET	LANA-H2A inh
NC(=O)c1nsc(C(=O)N(CCc2ccccc2)C(C(=O)NC2CCCC2)c2ccco2)c1N (stereo not drawn)	2	6	-15	89*	4	5
CC(=O)c1nn(-c2cccc(Br)c2)cc1C(=O)c1ccc(C)cc1	-1	0	-9	3	-6	-1
O=C(COc1ccc(-n2cnnn2)cc1)Nc1cccc(Cl)c1Cl	0	/	/	3	/	0
O=C(O)c1c(C(=O)O)c(-c2ccc(F)cc2)n2c1CCC2	-1	/	/	-3	/	5
Cc1cc(C)cc(NC(=O)CN2C(=O)NC(Cc3c[nH]c4ccccc34)C2=O)c1 (stereo not drawn)	/	/	/	/	/	-2
Nc1ccc(S(=O)(=O)NNC(=O)C(=O)NNc2ccccn2)cc1	-30*	0	-2	4	5	2
O=c1cc(CN2CCCCCC2)nc2sccn12	0	-4	-8	8	2	+
CC(C)N1CCc2c(sc(NC(=O)c3ccc(C(=O)c4ccccc4)cc3)c2C(N)=O)C1	4	/	/	64*	/	-4
Cc1ccc(-c2nnc(SCC(=O)Nc3cccc(C(=O)N4CCOCC4)c3)n2C)cc1	2	-44	-5	2	1	-5
CCN(CC(=O)Nc1ccc(OC)c(Cl)c1)CC(=O)NC(C)C	0	2	-18	-1	-2	-6
Cc1cccc(-n2c(O)c(C=Nc3ccccc3O)c3ccccc3c2=O)n1	0	7	-1	30*	1	-9
Cc1c(NC(=O)c2cccc(NS(C)(=O)=O)c2)c(=O)n(-c2ccccc2)n1C	0	2	-13	7	-2	-6
CCOC(=O)c1c(Nc2ccccc2)sc(/C=C2\C=Nc3ccccc32)c1O	0	-50	-30	43*	-48	-1
CCOc1ccc(-n2c(=O)c3c(C)c(C(=O)N(C)C)sc3n(CC(=O)Nc3ccccc3F)c2=O)cc1	2	0	-17	19*	-6	0
Cc1cccc2cc3c(NC(=O)C(C)C)nn(C)c3nc12	-1	22	-11	47*	14	-8
O=c1cc2c(=O)oc3cc(O)c(O)oc3c2c(O)c1O	-84*	-252	-12	1	35	/
O=C(CN1CCN(c2ccccn2)CC1)Nc1ccc([N+](=O)[O-])cc1C(=O)Nc1ccccc1F	1	/	/	?	/	-2
CN1CCN(c2nc3c(c(=O)[nH]c(=O)n3C)n2Cc2ccc(Cl)cc2)CC1	2	/	/	-5	/	-6
O=C(O)C(=O)/C(=C\c1ccsc1)c1ccc2ccccc2n1	-48*	/	/	20*	/	2
